Experimental findings from ChEMBL document CHEMBL1926668, “Triazine-based vanilloid 1 receptor open channel blockers: design, synthesis, evaluation, and SAR analysis” (J Med Chem, 2011) are described below.

Experiment [1] deals with Transient receptor potential cation channel subfamily V member 1 (Rattus norvegicus, UniProt O35433). The experiment can be described thus: Antagonist activity at rat TRPV1 expressed in Xenopus laevis oocytes assessed as blockage of capsaicin-induced current at holding potential -60 mV by two-microelectrode voltage -clamp amplifier. Type of experiment: functional, cell-based, Oocyte.
Transient receptor potential cation channel subfamily V member 1, sequence (O35433 whole entry): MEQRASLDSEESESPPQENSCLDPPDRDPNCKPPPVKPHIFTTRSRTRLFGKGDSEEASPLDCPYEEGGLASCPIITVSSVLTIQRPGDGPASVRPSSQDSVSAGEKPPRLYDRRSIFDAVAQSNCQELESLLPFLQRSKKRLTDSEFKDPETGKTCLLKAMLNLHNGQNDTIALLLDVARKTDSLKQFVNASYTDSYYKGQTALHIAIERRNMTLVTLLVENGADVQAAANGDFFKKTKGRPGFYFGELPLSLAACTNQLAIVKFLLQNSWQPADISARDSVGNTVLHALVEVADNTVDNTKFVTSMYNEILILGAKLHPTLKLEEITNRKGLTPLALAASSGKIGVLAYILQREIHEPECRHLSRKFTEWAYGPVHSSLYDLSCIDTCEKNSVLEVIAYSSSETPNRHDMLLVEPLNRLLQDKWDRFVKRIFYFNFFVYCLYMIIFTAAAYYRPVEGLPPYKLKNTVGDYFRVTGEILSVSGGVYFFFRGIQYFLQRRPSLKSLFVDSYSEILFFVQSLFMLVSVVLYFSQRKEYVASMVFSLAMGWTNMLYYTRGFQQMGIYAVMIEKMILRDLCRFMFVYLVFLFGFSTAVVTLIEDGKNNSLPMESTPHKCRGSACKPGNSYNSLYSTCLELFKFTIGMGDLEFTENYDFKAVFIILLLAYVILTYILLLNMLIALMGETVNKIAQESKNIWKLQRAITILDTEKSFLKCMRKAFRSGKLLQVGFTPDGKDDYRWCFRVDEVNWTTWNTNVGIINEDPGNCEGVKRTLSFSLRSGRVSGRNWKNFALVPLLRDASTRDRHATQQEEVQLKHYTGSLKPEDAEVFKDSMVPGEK

The target of experiment [2] is Transient receptor potential cation channel subfamily V member 1 (Rattus norvegicus) (UniProt O35433). The experiment can be described thus: Antagonist activity at rat TRPV1 expressed in Xenopus laevis oocytes assessed as blockage of capsaicin-induced current at holding potential -60 mV at 10 uM by two-microelectrode voltage -clamp amplifier. The settings on record: Oocyte. Type of experiment: functional, cell-based. Also on record: scale not given: the % may be the effect or the level left.
Transient receptor potential cation channel subfamily V member 1 (Rattus norvegicus), sequence (O35433 whole entry): as above

For experiment [3] the target is unchanged. Put plainly: Agonist activity at rat TRPV1 expressed in Xenopus laevis oocytes assessed as stimulation of capsaicin-induced current at holding potential -60 mV at 10 uM by two-microelectrode voltage -clamp amplifier. Type of experiment: functional, cell-based. The following applies: Oocyte. Summed up: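 Rat TRPV1-expressing Xenopus oocytes under two-electrode voltage clamp at -60 mV in Mg2+ Ringer's buffer, 20 C. Compound at 10 μM applied without capsaicin, and the inward current it activated was recorded.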

Experiment [4] in a line: Antagonist activity at NMDAR at 1 uM. Type of experiment: functional. Also on record: scale not given: the % may be the effect or the level left.
Experiment [5] is described as follows: Antagonist activity at TRPM8. The class given is functional.
Experiment [6] concerns the target Transient receptor potential cation channel subfamily V member 1 (Rattus norvegicus) (UniProt O35433). Put plainly: Antagonist activity at rat TRPV1 expressed in Xenopus laevis oocytes assessed as blockage of capsaicin-induced current at negative membrane potentials and 10 uM by two-microelectrode voltage -clamp amplifier. The following applies: Oocyte.
Experiment [7] is described as follows: Antagonist activity at TRPM8 at 10 uM. The class given is functional. Also on record: scale not given: the % may be the effect or the level left.
Experiment [8] concerns the target Transient receptor potential cation channel subfamily V member 1 (Rattus norvegicus) (UniProt O35433). Put plainly: Competitive inhibition of rat TRPV1 expressed in Xenopus laevis oocytes. The class given is cell-based. The following applies: Oocyte.
Experiment [9] can be described thus: Selectivity ratio of IC50 for NMDAR to IC50 for rat TRVP1.
A short description of experiment [10]: Selectivity ratio of IC50 for TRPM8 to IC50 for rat TRVP1.
Experiment [11] deals with Transient receptor potential cation channel subfamily V member 1 (Rattus norvegicus) (UniProt O35433). Put plainly: Antagonist activity at rat TRPV1 expressed in Xenopus laevis oocytes assessed as blockage of capsaicin-induced current at depolarizing membrane potential and 10 uM by two-microelectrode voltage -clamp amplifier. The following applies: Oocyte. The class given is functional, cell-based. The method in brief: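 Voltage-dependence protocol in rat TRPV1 oocytes, Mg2+ Ringer's, 20 C. Currents were evoked by 10 μM capsaicin with a linear ramp from -60 to +60 mV over 5 s (25 mV/s), with or without 10 μM compound. Leak current measured without agonist was subtracted. Fractional block was plotted against voltage and fitted to the Woodhull model.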

The nature of experiment [12]: Antagonist activity at TRPM8 at 1 uM. Type of experiment: functional. Also on record: scale not given: the % may be the effect or the level left.
Experiment [13] is described as follows: Antagonist activity at NMDAR. Type of experiment: functional.
A short description of experiment [14]: Antagonist activity at NMDAR at 10 uM. Type of experiment: functional. Also on record: scale not given: the % may be the effect or the level left.

Activity calls are given as the source filed them. No cut-off for these calls is given here.

In general, IC50 refers to the concentration that inhibits the measured activity by half. As to `COc1ccc(CCNc2nc(NCCCN(C)C)nc(NCCc3ccc(OC)cc3)n2)cc1`, the IC50 in [1] came to 0.97 µM. Same read-out and setting: the same measure for `CN(C)CCCNc1nc(NCc2ccc(Cl)cc2Cl)nc(NCc2ccc(Cl)cc2Cl)n1`: 0.84 µM.

For the molecule `NC(=O)CN(CCc1ccc(Cl)cc1Cl)C(=O)CN(CCc1ccc(Cl)cc1Cl)C(=O)CNCCCO`, the Activity in experiment [2] amounted to 32%. In the case of `COC(=O)c1ccc(CNc2nc(NCCCN(C)C)nc(NCc3ccc(C(=O)OC)cc3)n2)cc1`, the IC50 in experiment [1] was found to be 69.1 µM. Same read-out and setting: the same measure for `CN(C)CCCCCNc1nc(NCCc2ccc(F)cc2)nc(NCCc2ccc(F)cc2)n1`: 0.1 µM. As for `CN(C)CCCNc1nc(NCCc2cccc(F)c2)nc(NCCc2cccc(F)c2)n1`, the IC50 in experiment [1] is 0.3 µM. For the molecule `CN(C)CCCNc1nc(NCCc2ccccc2)nc(NCCc2ccccc2)n1`, in experiment [1], the IC50 was found to be 0.67 µM.

On to `CN(C)CCCNc1nc(NCc2ccc(F)cc2F)nc(NCc2ccc(F)cc2F)n1`, for which the IC50 in experiment [1] turned out to be 3.3 µM. For the molecule `CN(C)CCCNc1nc(NCCc2ccc(Cl)cc2)nc(NCCc2ccc(Cl)cc2)n1`, the outcome in experiment [3] was Active. For the same molecule, the 50% inhibitory concentration (IC50) in experiment [1] amounted to 0.5 µM. In the case of `CN(C)CCCNc1nc(NCCc2ccc([N+](=O)[O-])cc2)nc(NCCc2ccc([N+](=O)[O-])cc2)n1`, the IC50 in [1] was 1.63 µM.

For `CN(C)CCCNc1nc(NCCc2c[nH]c3ccccc23)nc(NCCc2c[nH]c3ccccc23)n1`, the IC50 in experiment [1] amounted to 2.33 µM. For the molecule `CN(C)CCCNCC(=O)N(CCc1ccc(Cl)cc1Cl)CC(=O)N(CCc1ccc(Cl)cc1Cl)CC(N)=O`, in experiment [2], the Activity was 55%.

Turning to `CN(C)CCCNc1nc(N2CCN(C(c3ccc(F)cc3)c3ccc(F)cc3)CC2)nc(N2CCN(C(c3ccc(F)cc3)c3ccc(F)cc3)CC2)n1`, the IC50 in [1] stood at 56.4 µM. With `N=C(N)NCCCCN(CC(N)=O)C(=O)CC1C(=O)N(CCc2ccc(Cl)cc2Cl)CC(=O)N1CCc1ccc(Cl)cc1Cl` (configuration not stated), the Activity in experiment [2] was 30%. With `CN(C)CCCNc1nc(NCCc2ccc(Cl)cc2Cl)nc(NCCc2ccc(Cl)cc2Cl)n1`, the IC50 in [1] was found to be 1.21 µM.

Turning to `CN(C)CCOCCNc1nc(NCCc2ccc(F)cc2)nc(NCCc2ccc(F)cc2)n1`, in experiment [1], the IC50 is 7.05 µM. Still for that read-out and setting: the same measure for `CN1CCCC1CCNc1nc(NCCc2ccc(Cl)cc2)nc(NCCc2ccc(Cl)cc2)n1` (configuration not stated): 1.2 µM.

Take `CN(C)CCCNc1nc(NCCc2ccccc2F)nc(NCCc2ccccc2F)n1`: the 50% inhibitory concentration (IC50) in experiment [1] stood at 0.45 µM. For `CN(C)CCCNc1nc(NCCc2ccc(F)cc2)nc(NCCc2ccc(F)cc2)n1`, the Activity in [4] was found to be 25%; in [7], 55%; in [12] it was 37%; in experiment [14] it was 51%. For the same molecule, the values for the half-maximal inhibitory concentration (IC50) in [5], in [1] and in [13] were 7.5 µM, 0.05 µM and 9.2 µM, respectively. Besides, the result in experiment [6] was Active. For the same molecule, in experiment [8], the inhibition result is “inactive”. In addition, the Ratio IC50 in experiment [9] and in [10] was 150 in each case. For the same molecule, the result in experiment [3] and in experiment [11] was inactive. For the molecule `CN1CCCC1CCN(CC(N)=O)C(=O)CC1C(=O)N(CCc2ccc(Cl)cc2Cl)CC(=O)N1CCc1ccc(Cl)cc1Cl` (configuration not stated), in [2], the Activity came out at 40%.

As for `CN(C)CCCNc1nc(NCc2ccc(Cl)cc2)nc(NCc2ccc(Cl)cc2)n1`, the IC50 in experiment [1] came out at 2.62 µM. Still for that read-out and setting: the same measure for `CN(C)CCCNc1nc(NCc2ccc(F)cc2)nc(NCc2ccc(F)cc2)n1`: 3.06 µM; for `NC(N)=NCCCCNc1nc(NCCc2ccc(F)cc2)nc(NCCc2ccc(F)cc2)n1`: 0.55 µM. `CN1CCCC1CCN1CC(=O)N(CCc2ccc(Cl)cc2Cl)C(CC(=O)N(CCc2ccc(Cl)cc2Cl)CC(N)=O)C1=O` (configuration not stated): the Activity in [2] was determined as 3%. Regarding `N=C(N)NCCCCN(CC(N)=O)C(=O)CC1C(=O)N(CCc2ccc(Cl)cc2)CC(=O)N1CCc1ccc(Cl)cc1` (configuration not stated), the Activity in experiment [2] came out at 55%.

Regarding `CN(C)CCCNc1nc(NCc2ccc(C(=O)O)cc2)nc(NCc2ccc(C(=O)O)cc2)n1`, in experiment [1], the IC50 turned out to be 178 µM.

Regarding `CN(C)CCNc1nc(NCCc2ccc(Cl)cc2)nc(NCCc2ccc(Cl)cc2)n1`, in experiment [1], the IC50 was 6.7 µM. Consider `CN(C)CCCNCC(=O)N(CCc1ccc(Cl)cc1)CC(=O)N(CCc1ccc(Cl)cc1)CC(N)=O`, for which, in experiment [2], the Activity amounted to 45%. As to `CCN(CC)CCCN1CC(=O)N(CCc2ccc(Cl)cc2Cl)C(CC(=O)N(CCc2ccc(Cl)cc2Cl)CC(N)=O)C1=O` (configuration not stated), the Activity in [2] came to 3%. Still for that read-out and setting: the same measure for `CCN(CC)CCCNCC(=O)N(CCc1ccc(Cl)cc1Cl)CC(=O)N(CCc1ccc(Cl)cc1Cl)CC(N)=O`: 99%.

As for `CN(C)CCCNc1nc(N2CCc3c([nH]c4ccccc34)C2)nc(N2CCc3c([nH]c4ccccc34)C2)n1`, the half-inhibitory concentration (IC50) in experiment [1] came to 7 µM. Take `CN(C)CCCOc1nc(NCCc2ccc(F)cc2)nc(NCCc2ccc(F)cc2)n1`: in experiment [1], the IC50 amounted to 6.14 µM. Regarding `CCCCNCC(=O)N(CCc1ccc(Cl)cc1Cl)CC(=O)N(CCc1ccc(Cl)cc1Cl)CC(N)=O`, the Activity in experiment [2] was 34%. Take `CN(C)CCCNc1nc(NCc2ccc(C(F)(F)F)cc2)nc(NCc2ccc(C(F)(F)F)cc2)n1`: in [1], the IC50 is 0.66 µM. Still for that read-out and setting: the same measure for `NCCN1CCN(c2nc(NCCc3ccc(Cl)cc3)nc(NCCc3ccc(Cl)cc3)n2)CC1`: 0.96 µM.

For `CN1CCC(N2CCN(c3nc(NCCc4ccc(F)cc4)nc(NCCc4ccc(F)cc4)n3)CC2)CC1`, in experiment [1], the IC50 is 70.9 µM. Still for that read-out and setting: the same measure for `CCCCNc1nc(NCc2ccc(C(=O)O)cc2)nc(NCc2ccc(C(=O)O)cc2)n1`: 229 µM; for `CN(C)CCCNc1nc(NCc2ccc3c(c2)OCO3)nc(NCc2ccc3c(c2)OCO3)n1`: 4.98 µM. For `CN1CCCC1CCN1CC(=O)N(CCc2ccccc2)C(CC(=O)N(CCc2ccc(Cl)cc2Cl)CC(N)=O)C1=O` (configuration not stated), in experiment [2], the Activity was 28%. As for `CN(C)CCCNc1nc(NCCC2=CCCCC2)nc(NCCC2=CCCCC2)n1`, the IC50 in experiment [1] amounted to 218 µM. For `CN1CCCC1CCNCC(=O)N(CCc1ccc(Cl)cc1Cl)CC(=O)N(CCc1ccc(Cl)cc1Cl)CC(N)=O` (configuration not stated), the Activity in experiment [2] came out at 99%.

Take `CN(C)CCN1CCN(c2nc(NCCc3ccc(F)cc3)nc(NCCc3ccc(F)cc3)n2)CC1`: the outcome in [3] was Active. Moreover, in [1], the IC50 amounted to 18.6 µM. As to `CN1CCN(Nc2nc(NCCc3ccc(Cl)cc3)nc(NCCc3ccc(Cl)cc3)n2)CC1`, the IC50 in [1] came out at 6.4 µM.
